Calls of active or inactive are those of the source.
Tests used:
[1] = Inhibition of tubulin polymerization at 20 uM
In short: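 Tubulin at 2.5 mg/mL with 0.5 mM GTP in 80 mM K-PIPES pH 6.8, 1 mM MgCl2, 1 mM EGTA; compound at 20 µM final from DMSO; 37 °C. Light scattering read at 320 and 340 nm every 30 s for 75 min, with paclitaxel and colchicine (20 µM) controls.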

[2] = Toxicity in human A2780 cells xenografted clr:NU/NU-nuBR mouse assessed as maximum tolerated dose; assay type: organism-based; details: in vivo
In short: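 Maximum tolerated dose was set in protocols in naive mice that varied dose, vehicle and frequency, with survival as the end point and peripheral blood counts tracked. The schedule was sc injection every 4 days × 3 in saline acidified to pH 4.0, 100 µL per dose.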

[3] = Dissociation constant, pKa by Sirius GLpKa titrator; assay type: physicochemical
In short: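 Potentiometric pKa measured on a Sirius GLpKa titrator; mean of n = 3 determinations unless marked as a single determination.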

[4] = system: A2780; assay: Induction of mitotic arrest in human A2780 cells expressing MDR1 after 16 hrs; assay type: functional, cell-based; details: A2780, 16 h
[5] = Inhibition of human KSP in presence of 30% mouse serum
In short: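 KSP ATPase assay as the primary one (0.25 nM KSP motor domain, microtubules, 1 mM ATP, pH 6.8, 3 h at RT, quinaldine red phosphate read-out), run with 30% mouse serum dialysed against reaction buffer (12-14 kDa cutoff). Mean of at least 3 experiments unless noted.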

[6] = molecular target: T1, Kinesin-like protein KIF23 (Homo sapiens, UniProt Q02241); assay: Inhibition of cloned human MKLP1
T1 sequence (Q02241 whole entry): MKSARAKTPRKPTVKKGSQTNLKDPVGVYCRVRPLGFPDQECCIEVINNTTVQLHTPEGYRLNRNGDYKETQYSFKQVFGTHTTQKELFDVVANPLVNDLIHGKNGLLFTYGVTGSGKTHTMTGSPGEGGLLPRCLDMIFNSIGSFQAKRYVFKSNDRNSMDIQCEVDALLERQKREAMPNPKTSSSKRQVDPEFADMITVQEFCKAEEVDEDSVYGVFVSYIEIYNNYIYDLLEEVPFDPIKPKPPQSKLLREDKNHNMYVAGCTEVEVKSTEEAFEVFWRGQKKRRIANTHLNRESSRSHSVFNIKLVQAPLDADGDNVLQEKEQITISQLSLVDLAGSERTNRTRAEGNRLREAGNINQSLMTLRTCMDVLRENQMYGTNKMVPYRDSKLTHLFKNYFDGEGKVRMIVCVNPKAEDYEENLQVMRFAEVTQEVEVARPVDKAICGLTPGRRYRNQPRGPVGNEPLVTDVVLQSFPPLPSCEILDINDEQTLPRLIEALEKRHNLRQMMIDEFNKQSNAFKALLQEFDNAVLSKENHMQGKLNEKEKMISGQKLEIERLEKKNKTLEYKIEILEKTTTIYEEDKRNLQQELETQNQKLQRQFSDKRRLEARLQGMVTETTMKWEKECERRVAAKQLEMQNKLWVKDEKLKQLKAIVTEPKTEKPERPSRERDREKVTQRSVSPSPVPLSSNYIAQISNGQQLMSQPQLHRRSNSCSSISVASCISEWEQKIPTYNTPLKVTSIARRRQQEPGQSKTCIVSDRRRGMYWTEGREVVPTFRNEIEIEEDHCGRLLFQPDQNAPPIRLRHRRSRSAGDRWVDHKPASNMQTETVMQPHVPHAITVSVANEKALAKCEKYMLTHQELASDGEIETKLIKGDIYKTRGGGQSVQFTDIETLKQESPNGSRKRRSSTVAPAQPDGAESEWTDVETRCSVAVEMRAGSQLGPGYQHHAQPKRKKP

[7] = molecular target: Kinesin-like protein KIF14 (Homo sapiens, UniProt Q15058); assay: Inhibition of cloned human Kif14
Sequence of Kinesin-like protein KIF14 (Q15058 whole entry): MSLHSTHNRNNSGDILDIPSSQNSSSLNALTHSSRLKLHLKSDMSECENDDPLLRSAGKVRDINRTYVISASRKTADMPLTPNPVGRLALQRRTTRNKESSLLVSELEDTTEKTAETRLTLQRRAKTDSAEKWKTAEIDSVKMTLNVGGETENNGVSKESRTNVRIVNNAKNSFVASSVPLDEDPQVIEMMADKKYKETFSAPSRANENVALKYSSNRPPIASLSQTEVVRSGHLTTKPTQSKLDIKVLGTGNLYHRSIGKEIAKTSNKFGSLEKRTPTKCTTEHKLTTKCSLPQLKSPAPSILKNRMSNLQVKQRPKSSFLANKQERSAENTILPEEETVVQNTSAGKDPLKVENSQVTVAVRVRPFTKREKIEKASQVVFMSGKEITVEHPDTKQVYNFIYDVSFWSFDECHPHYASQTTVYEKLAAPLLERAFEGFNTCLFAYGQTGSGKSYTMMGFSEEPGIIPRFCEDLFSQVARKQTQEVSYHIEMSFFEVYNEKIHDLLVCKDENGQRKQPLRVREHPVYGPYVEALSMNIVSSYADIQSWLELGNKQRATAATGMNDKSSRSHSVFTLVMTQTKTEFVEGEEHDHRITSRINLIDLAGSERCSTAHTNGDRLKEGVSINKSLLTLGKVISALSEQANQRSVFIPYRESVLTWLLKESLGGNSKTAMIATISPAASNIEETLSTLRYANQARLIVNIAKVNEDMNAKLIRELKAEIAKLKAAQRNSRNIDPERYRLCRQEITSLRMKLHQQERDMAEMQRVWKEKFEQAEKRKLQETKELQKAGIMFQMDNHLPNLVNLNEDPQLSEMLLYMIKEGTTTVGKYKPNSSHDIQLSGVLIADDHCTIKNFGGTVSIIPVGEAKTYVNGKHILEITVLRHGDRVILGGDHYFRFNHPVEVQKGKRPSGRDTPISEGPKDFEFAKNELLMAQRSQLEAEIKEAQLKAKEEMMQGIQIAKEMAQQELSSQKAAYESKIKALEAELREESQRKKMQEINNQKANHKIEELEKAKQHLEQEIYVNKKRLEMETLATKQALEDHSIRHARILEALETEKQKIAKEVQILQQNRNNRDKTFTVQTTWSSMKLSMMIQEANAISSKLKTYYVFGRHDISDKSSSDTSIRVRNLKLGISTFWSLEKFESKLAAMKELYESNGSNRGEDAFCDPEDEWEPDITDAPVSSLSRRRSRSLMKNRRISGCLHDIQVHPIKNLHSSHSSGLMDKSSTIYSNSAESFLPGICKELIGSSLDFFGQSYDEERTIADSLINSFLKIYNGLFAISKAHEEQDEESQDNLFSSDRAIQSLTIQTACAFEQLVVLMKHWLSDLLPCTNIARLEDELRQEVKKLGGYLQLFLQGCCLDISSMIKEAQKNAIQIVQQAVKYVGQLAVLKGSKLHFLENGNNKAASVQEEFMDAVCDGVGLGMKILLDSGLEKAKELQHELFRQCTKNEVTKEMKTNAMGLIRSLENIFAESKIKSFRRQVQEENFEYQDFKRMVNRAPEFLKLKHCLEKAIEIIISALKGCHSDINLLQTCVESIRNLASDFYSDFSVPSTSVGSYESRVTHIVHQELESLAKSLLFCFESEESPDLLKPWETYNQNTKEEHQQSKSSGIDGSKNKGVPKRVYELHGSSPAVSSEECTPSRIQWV

[8] = Induction of apoptosis in human […] cells assessed as caspase 3 activation after 48 hrs by fluorescent assay; assay type: functional, cell-based
In short: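 A2780 cells seeded 20 000/well, grown overnight, then treated in triplicate 48 h with vehicle or compound, 300 to 0.415 nM (7-point, 3-fold series), 0.1% DMSO final.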

[9] = Aqueous solubility at pH 4.3; assay type: physicochemical; details: aqueous solution
[10] = system: Rattus norvegicus; assay: Acute toxicity in rat at 15 mg/kg, iv; assay type: organism-based; parameters: dose 15 mg/kg, route intravenous; details: in vivo
[11] = Clearance in rat at 1 mg/kg, iv; assay type: ADME, organism-based; parameters: dose 1 mg/kg, route intravenous; details: in vivo
[12] = Clearance in dog at 0.4 mg/kg, iv; assay type: ADME, organism-based, Canis lupus familiaris; parameters: dose 0.4 mg/kg, route intravenous; details: in vivo
[13] = Volume of distribution at steady state in dog at 0.4 mg/kg, iv; assay type: ADME, organism-based, Canis lupus familiaris; parameters: dose 0.4 mg/kg, route intravenous; details: in vivo, read-out: Vdss
[14] = Half life in dog at 0.4 mg/kg, iv; assay type: ADME, organism-based, Canis lupus familiaris; parameters: dose 0.4 mg/kg, route intravenous; details: in vivo
[15] = Clearance in rhesus monkey at 0.4 mg/kg, iv; assay type: ADME, organism-based, Macaca mulatta; parameters: dose 0.4 mg/kg, route intravenous; details: in vivo
[16] = system: A2780; assay: Inhibition of tumor growth in human A2780 cells xenografted clr:NU/NU-nuBR mouse assessed as change in tumor volume at 100 mg/kg, sc administered q4d x 3 dosing schedule
[17] = system: KB-v; assay: Inhibition of tumor growth in human KB-v cells expressing MDR1 xenografted clr:NU/NU-nuBR mouse assessed as change in tumor volume at 40 mg/kg, sc administered qd x 1 dosing schedule relative to control

In the case of `CN1CC[C@H](N(C)C(=O)N2CC(c3cc(F)ccc3F)=C[C@@]2(CO)c2ccccc2)[C@H](F)C1`, the Activity [1] is reported as “inactive”, the MTD [2] is reported as 100 mg/kg and the pKa [3] is reported as 7.6. The EC50 [4] was 5.3 nM, the IC50 [5] was 29.1 nM and the IC50 [6] was greater than 50 µM. For the same molecule, the IC50 [7] was greater than 50 µM, the EC50 [8] was 2.7 nM and the solubility [9] was greater than 50 mg/mL. The Activity [10] was “Non-toxic”, the clearance [11] was 66.7 mL/min/kg and the clearance [12] was 15.1 mL/min/kg. It also gave a Vd [13] of 1.6 L/kg, a half-life [14] of 120 min and a clearance [15] of 23.1 mL/min/kg. For the same molecule, the Activity [16] was “Active” and the Activity [17] was “Active”.
